Here are results for 9 compounds from ChEMBL document CHEMBL1133862, “Synthesis and binding affinities of 2 beta-(3-iodoallyloxycarbonyl)-3 beta-(4-substituted-aryl)tropane analogues as ligands for the dopamine transporter studies” (Bioorg Med Chem Lett, 2001).

In assay [1] the target is Sodium-dependent dopamine transporter (Rattus norvegicus, UniProt P23977). The experiment in a line: Inhibition of [3H]WIN-35428 binding to Dopamine transporter in rat striatal synaptic membranes. Format: cell membranes, Membrane.
Sodium-dependent dopamine transporter, sequence (P23977 whole entry): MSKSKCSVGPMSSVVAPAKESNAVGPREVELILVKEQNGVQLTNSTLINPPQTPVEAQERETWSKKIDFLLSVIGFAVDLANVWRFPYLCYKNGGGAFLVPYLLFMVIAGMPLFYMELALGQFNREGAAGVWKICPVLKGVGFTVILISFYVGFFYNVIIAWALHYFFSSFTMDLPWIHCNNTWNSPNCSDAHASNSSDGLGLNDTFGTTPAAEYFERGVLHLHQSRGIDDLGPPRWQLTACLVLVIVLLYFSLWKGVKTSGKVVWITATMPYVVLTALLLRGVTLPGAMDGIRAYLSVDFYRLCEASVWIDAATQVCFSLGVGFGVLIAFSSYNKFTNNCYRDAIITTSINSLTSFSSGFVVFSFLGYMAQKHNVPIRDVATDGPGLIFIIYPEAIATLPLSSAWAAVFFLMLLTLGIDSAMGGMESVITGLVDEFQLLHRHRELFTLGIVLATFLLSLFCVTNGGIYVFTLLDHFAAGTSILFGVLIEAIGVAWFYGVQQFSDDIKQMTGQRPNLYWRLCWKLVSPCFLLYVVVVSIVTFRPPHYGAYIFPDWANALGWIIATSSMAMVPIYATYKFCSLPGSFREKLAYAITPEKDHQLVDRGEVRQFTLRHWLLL
Assay [2] deals with Sodium-dependent dopamine transporter (Rattus norvegicus) (UniProt P23977). The experiment in a line: Ratio of binding affinity of E isomer to that of Z isomer towards the dopamine transporter expressed as IC50(E)/IC50(Z). Summed up:
(§1)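 Ratio of IC50 values for the E and Z isomers bearing the same para substituent on the 3β-phenyl ring. Both IC50s come from rat striatal membrane competition binding against 3 nM [3H]WIN 35,428, with 13 concentrations from 10^-12 to 10^-4 M and (−)-cocaine defining nonspecific binding.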

Assay [3] shares this target. As to the kind of experiment: Ratio of binding affinity of E isomer to that ofZ isomer towards the dopamine transporter expressed as IC50(E)/IC50(Z). Put shortly:
as §1

A word on the IC50: it is the point on the concentration scale where inhibition reaches its midpoint. A higher IC50 goes with weaker potency in that assay.

Sodium-dependent dopamine transporter (Rattus norvegicus), sequence (P23977 whole entry): as above

With `CN1C2CCC1C(C(=O)OC/C=C\I)C(c1ccccc1)C2` (stereo not drawn), in assay [1], the IC50 came out at 308 nM. Also, the Ratio in assay [2] came out at 2.84. On to `Cc1ccc(C2CC3CCC(C2C(=O)OC/C=C\I)N3C)cc1` (stereo not drawn), for which the IC50 in assay [1] was found to be 39.2 nM. Further, the Ratio in assay [3] was 4.84. The compound `CN1C2CCC1C(C(=O)OC/C=C/I)C(c1ccccc1)C2` (stereo not drawn) came in with an IC50 in assay [1] of 876 nM. On the same count and under the same terms, to `CN1C2CCC1C(C(=O)OC/C=C/I)C(c1ccc(Cl)cc1)C2` (stereo not drawn) belongs 46.6 nM; to `CN1C2CCC1C(C(=O)OC/C=C/I)C(c1ccc(F)cc1)C2` (stereo not drawn), 567 nM. `CN1C2CCC1C(C(=O)OC/C=C\I)C(c1ccc(Cl)cc1)C2` (stereo not drawn): the half-inhibitory concentration (IC50) in assay [1] turned out to be 24.9 nM. For the same compound, the Ratio in assay [3] was determined as 1.87. In the case of `CN1C2CCC1C(C(=O)OC/C=C\I)C(c1ccc(F)cc1)C2` (stereo not drawn), in assay [1], the IC50 amounted to 356 nM. The Ratio in assay [3] worked out at 1.59.

In turn, `Cc1ccc(C2CC3CCC(C2C(=O)OC/C=C/I)N3C)cc1` (stereo not drawn) had a half-maximal inhibitory concentration (IC50) in assay [1] of 190 nM.

Regarding `COC(=O)C1C(c2ccc(Cl)cc2)CC2CCC1N2C/C=C/I` (stereo not drawn), the concentration for half-maximal inhibition (IC50) in assay [1] is 6.1 nM.
